Experimental findings from ChEMBL document CHEMBL1127086, “Syntheses and biological evaluations of 3'-deoxy-3'-C-branched-chain-substituted nucleosides” (1993) are described below.

The inhibition is the change of the read-out against control, counted positive when it falls.

The target in assay [1] is T1, Thymidine kinase, cytosolic (Homo sapiens) (UniProt P04183).
T1 sequence (whole entry): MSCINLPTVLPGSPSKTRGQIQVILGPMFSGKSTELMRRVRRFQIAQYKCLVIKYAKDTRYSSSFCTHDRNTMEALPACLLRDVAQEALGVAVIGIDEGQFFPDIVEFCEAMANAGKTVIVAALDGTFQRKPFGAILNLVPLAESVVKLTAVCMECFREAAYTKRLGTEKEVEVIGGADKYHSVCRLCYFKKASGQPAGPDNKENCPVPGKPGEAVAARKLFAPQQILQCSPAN
Nature of the assay: […] thymidine kinase activity from K562 mammalian cells at 500 uM concentration. The assay is classed as cell-based.

A further assay relates to CCRF-CEM. Nature of the assay: Tested in vitro for anticancer activity against replication of human CCRF-CEM lymphoblastic cell line after 72 hr incubation. The assay is classed as functional. To be noted: read-out: ED50 (the source's name). The procedure, abridged:
(§1)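 Suspension cultures at 37 °C, 5% CO₂. L1210, P388 and S-180 were grown in Fisher's medium and CCRF-CEM in RPMI 1640, each with 10% horse serum. Exponentially growing cells at 2 × 10⁴ cells/mL were exposed to various concentrations and counted at 24, 48 and 72 h. ED₅₀ for 50% growth inhibition at 72 h was estimated from dose-response curves, ≥2 independent experiments.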

The nature of assay [2]: Tested in vitro for anticancer activity against replication of murine Sarcoma 180 cell line after 72 h incubation. The conditions noted are these: Mus musculus, 180, 72 h; read-out: ED50 (the source's name). The format is functional. An outline of the steps: as §1
In another assay the test system is P388. The assay can be described thus: Tested in vitro for anticancer activity against replication of murine leukemia P388 cell line after 72 hr incubation. The conditions noted are these: Mus musculus, P388, 72 h; read-out: ED50 (the source's name). The assay is classed as functional. An outline of the steps: as §1
The test system of another assay is L1210. The assay can be described thus: Tested in vitro for anticancer activity against replication of murine leukemia L1210 cell line after 72 hr incubation. The assay is classed as functional. The conditions noted are these: Mus musculus, L1210, 72 h; read-out: ED50 (the source's name). The procedure, abridged:
as §1

In assay [3] the test system is MT2. Nature of the assay: Antiviral activity against HIV-1(HTLV-III B) in MT-2 cells; Not active uM concentration. The format is functional, cell-based. To be noted: Homo sapiens. An outline of the steps: (§2)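 MT-2 cells, 1 × 10⁴ per well in triplicate wells, infected with HIV-1 (HTLV-III) at MOI 0.5 TCID₅₀/cell, then given serial drug dilutions. MTT added after 7 days. Antiviral effect taken from A₅₇₀ of infected cells compared with A₅₇₀ of uninfected drug-free cells. Concentrations tested up to 100 μM.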

The subject of assay [4] is Thymidine kinase (Human herpesvirus 2). The assay can be described thus: Antiviral activity against thymidine kinase from Herpes simplex virus type-2 (333 Strain) infected HeLa (Bu-25-TK-) cells at 500 uM concentration.
The test system of assay [5] is Thymidine kinase (Human herpesvirus 1). Nature of the assay: Antiviral activity against thymidine kinase from Herpes simplex virus type-1 (KOS Strain) infected HeLa (Bu-25-TK-) cells at 500 uM concentration.
The test system of assay [6] is MT2. Nature of the assay: Antiviral activity against HIV-1(HTLV-III B) in MT-2 cells at 100 uM; Not active up to 100 uM concentration. To be noted: Homo sapiens. The format is functional, cell-based. An outline of the steps: as §2

Calls of active or inactive are those of the source. The calls are words filed in the database; no cut-off is given here.

`Cc1cn([C@@H]2O[C@H](CO)[C@@H](O)[C@@H]2O)c(=O)[nH]c1=O` showed an inhibition in assay [1] of 5%.

`Cc1cn([C@@H]2O[C@H](CO)[C@@H](CN)[C@H]2O)c(=O)[nH]c1=O`: the EC50 (with CCRF-CEM; in [2]; in the assay on P388; with L1210) was > 100 µM throughout.

`Cc1cn([C@@H]2O[C@H](CO)[C@@H](CN=[N+]=[N-])[C@H]2O)c(=O)[nH]c1=O`: the inhibition result in the assay on MT2 [3] was “inactive”. Further, the EC50 (with CCRF-CEM; in [2]; in the assay on P388; in the assay with L1210) was > 100 µM in each case.

`Cc1cn([C@@H]2O[C@H](CO)[C@@H](CO)[C@@H]2O)c(=O)[nH]c1=O`: the EC50 (in the assay on CCRF-CEM; in assay [2]; in the assay on P388; in the assay with L1210) was > 100 µM each time. For the same compound, the values for the inhibition in [4], in assay [5] and in assay [1] were 6.9%, 11.7% and 0.7%, respectively.

`Cc1cn([C@H]2C[C@H](CN)[C@@H](CO)O2)c(=O)[nH]c1=O`: the EC50 (in the assay on CCRF-CEM; in assay [2]; with P388; with L1210) was > 100 µM in each case.

As to `Cc1cn([C@@H]2O[C@H](CO)[C@@H](CN)[C@@H]2O)c(=O)[nH]c1=O`, the EC50 (in the assay on CCRF-CEM; in [2]; with P388; in the assay with L1210) was > 100 µM in each case.

Take `Cc1cn([C@@H]2O[C@H](CO)[C@@H](CF)[C@H]2O)c(=O)[nH]c1=O`: the inhibition result with MT2 [6] is “inactive”. Also, the EC50 (in the assay on CCRF-CEM; in assay [2]; with P388; with L1210) was > 100 µM throughout. Moreover, the inhibition in assay [4] was 4.9%; in assay [5], 7%; in assay [1] it was 2.5%.

For `Cc1cn([C@@H]2O[C@H](CO)[C@@H](CO)[C@H]2O)c(=O)[nH]c1=O`, the EC50 (with CCRF-CEM; in assay [2]; in the assay with P388; with L1210) was > 100 µM in each case. Also, the inhibition in assay [4] came to 0%; in [5], 2.6%; in assay [1] it was 3%.

For `Cc1cn([C@@H]2O[C@H](CO)[C@@H](CF)[C@@H]2O)c(=O)[nH]c1=O`, in the assay with MT2 [3], the inhibition entry is “inactive”. Moreover, the EC50 (in the assay on CCRF-CEM; in [2]; in the assay with P388; with L1210) was > 100 µM throughout. In addition, the inhibition was found to be 10.9% in assay [4], 13.8% in assay [5] and 7.1% in assay [1].

Take `Cc1cn([C@H]2C[C@H](CN=[N+]=[N-])[C@@H](CO)O2)c(=O)[nH]c1=O`: the inhibition entry with MT2 [3] is “inactive”. The EC50 (with CCRF-CEM; in assay [2]; with P388; in the assay with L1210) was > 100 µM throughout.

With `Cc1cn([C@H]2C[C@H](CO)[C@@H](CO)O2)c(=O)[nH]c1=O`, the EC50 in the assay on CCRF-CEM stood at 1 µM; in assay [2], 10 µM; in the assay with P388, 5 µM; in the assay with L1210, 50 µM. In addition, the figures for the inhibition in [4], in [5] and in assay [1] were 0%, 59.1% and 3%, respectively.

Regarding `Cc1cn([C@H]2C[C@H](CF)[C@@H](CO)O2)c(=O)[nH]c1=O`, the inhibition entry with MT2 [6] is “inactive”. In addition, the EC50 (in the assay on CCRF-CEM; in assay [2]; with P388; with L1210) was > 100 µM in each case. In addition, the figures for the inhibition in assay [4], in assay [5] and in assay [1] were 4%, 85.2% and 5.4%, respectively.

In the case of `Cc1cn([C@@H]2O[C@H](CO)[C@@H](CN=[N+]=[N-])[C@@H]2O)c(=O)[nH]c1=O`, in the assay with MT2 [3], the inhibition result is “inactive”. Moreover, the EC50 is > 100 µM in the assay on CCRF-CEM, > 100 µM in [2], > 100 µM with P388 and 10 µM in the assay on L1210.
